The source made the active and inactive calls. No cut-off for these calls is given here.
Legend:
[1] = system: Leishmania braziliensis; experiment: Antileishmanial activity against promastigote form of Leishmania braziliensis MHOM/BR/1975/M2904 assessed as disorganized flagellum at IC25 concentration after 96 hrs by MET microscopic analysis; assay type: functional; details: MHOM/BR/75/M2904
Method in brief: (§1)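 Promastigotes at 5 × 10^5 cells/mL in MTL medium with compound at IC25 for 96 h. Ultrastructure examined by transmission electron microscopy against untreated control parasites.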

[2] = system: Leishmania braziliensis; experiment: Antileishmanial activity against promastigote form of Leishmania braziliensis MHOM/BR/1975/M2904 assessed as swollen parasites at IC25 concentration after 96 hrs by MET microscopic analysis; assay type: functional; details: MHOM/BR/75/M2904; method in brief: as §1
[3] = system: Leishmania braziliensis; experiment: Antileishmanial activity against promastigote form of Leishmania braziliensis MHOM/BR/1975/M2904 assessed as disorganized flagellar pocket at IC25 concentration after 96 hrs by MET microscopic analysis; assay type: functional; details: MHOM/BR/75/M2904; method in brief: as §1
[4] = system: Leishmania braziliensis; experiment: Antileishmanial activity against promastigote form of Leishmania braziliensis MHOM/BR/1975/M2904 assessed as lipid natured cytoplasm at IC25 concentration after 96 hrs by MET microscopic analysis; assay type: functional; details: MHOM/BR/75/M2904; method in brief: as §1
[5] = system: Leishmania braziliensis; experiment: Antileishmanial activity against promastigote form of Leishmania braziliensis MHOM/BR/1975/M2904 assessed as small vacuoles at IC25 concentration after 96 hrs by MET microscopic analysis; assay type: functional; details: MHOM/BR/75/M2904; method in brief: as §1
[6] = Inhibition of promastigote form Leishmania braziliensis MHOM/BR/1975/M2904 Fe-SOD by NBT reduction assay; set-up: species or system Leishmania braziliensis MHOM/BR/75/M2904
Method in brief: (§2)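 Promastigotes sonicated in sucrose/Tris-HCl/EDTA buffer, pH 7.8, and centrifuged. Protein precipitating at 35–85% ammonium sulphate desalted into 20 mM potassium phosphate with 1 mM EDTA, pH 7.8. Protein measured by Bradford. Fe-SOD activity read spectrophotometrically as inhibition of NBT reduction by superoxide, with compounds at 0.1–50. IC50 by linear regression of Kc values; three determinations; Newman-Keuls test vs control homogenate.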

[7] = system: Leishmania braziliensis; experiment: Antileishmanial activity against promastigote form of Leishmania braziliensis MHOM/BR/1975/M2904 assessed as structural disruptions at IC25 concentration after 96 hrs by MET microscopic analysis; assay type: functional; details: MHOM/BR/75/M2904; method in brief: as §1
[8] = system: Leishmania braziliensis; experiment: Antileishmanial activity against promastigote form of […] Leishmania braziliensis MHOM/BR/1975/M2904 infected in J774.2 cells assessed as inhibition of infection in host cells at IC25 concentration incubated for 12 hrs […] by microscopic analysis; assay type: functional, MHOM/BR/75/M2904
[9] = system: Leishmania infantum; experiment: Antileishmanial activity against promastigote form of Leishmania infantum MCAN/ES/2001/UCM-10 assessed as mortality at IC25 concentration after 96 hrs by […] electron microscopic analysis; assay type: functional, organism-based; method in brief: as §1
[10] = Selectivity index, ratio of IC50 for mouse J774.2 cells to IC50 for promastigote form of Leishmania infantum MCAN/ES/2001/UCM-10; assay type: toxicity; details: J774.2 cells, read-out: Ratio IC50
Method in brief: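 J774.2 toxicity: 72 h at the same concentrations, viability by flow cytometry with propidium iodide/fluorescein diacetate; IC50 by linear regression. SI = macrophage IC50/parasite IC50; ratio is compound SI over Glucantime SI.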

[11] = system: Leishmania braziliensis; experiment: Antileishmanial activity against promastigote form of Leishmania braziliensis MHOM/BR/1975/M2904 assessed as nuclear alterations at IC25 concentration after 96 hrs by MET microscopic analysis; assay type: functional; details: MHOM/BR/75/M2904; method in brief: as §1
[12] = system: Leishmania braziliensis; experiment: Antileishmanial activity against promastigote form of Leishmania braziliensis MHOM/BR/1975/M2904 assessed as empty vacuoles at IC25 concentration after 96 hrs by MET microscopic analysis; assay type: functional; details: MHOM/BR/75/M2904; method in brief: as §1
[13] = Ratio of compound selectivity index to glucantime selectivity index for axenic amastigote form of Leishmania braziliensis MHOM/BR/1975/M2904 over mouse J774.2 cells
Method in brief: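 Axenic amastigotes obtained by 3-day promastigote transformation in supplemented M199 + 10% heat-inactivated FCS, pH 5.4, 37 °C. […] Host toxicity: J774.2, 72 h, PI/FDA flow cytometry. SI = macrophage IC50/axenic amastigote IC50; ratio is compound SI over Glucantime SI.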

[14] = system: Leishmania braziliensis MHOM/BR/75/M2904; experiment: Inhibition of promastigote form Leishmania braziliensis MHOM/BR/1975/M2904 Fe-SOD at 12.5 uM by NBT reduction assay relative to control; method in brief: as §2
[15] = system: Leishmania infantum; experiment: Antileishmanial activity against promastigote form of Leishmania infantum MCAN/ES/2001/UCM-10 assessed as high electro density at IC25 concentration after 96 hrs by […] electron microscopic analysis; assay type: functional, organism-based; method in brief: as §1
[16] = system: Leishmania infantum; experiment: Antileishmanial activity against promastigote form of Leishmania infantum MCAN/ES/2001/UCM-10 assessed as swollen mitochondria at IC25 concentration after 96 hrs by […] electron microscopic analysis relative to control; assay type: functional, organism-based; method in brief: as §1
[17] = system: Leishmania infantum; experiment: Antileishmanial activity against promastigote form of Leishmania infantum MCAN/ES/2001/UCM-10 assessed as size reduction at IC25 concentration after 96 hrs by […] electron microscopic analysis; assay type: functional, organism-based; method in brief: as §1
[18] = system: Leishmania infantum; experiment: Antileishmanial activity against promastigote form of Leishmania infantum MCAN/ES/2001/UCM-10 assessed as swollen kinetoplast at IC25 concentration after 96 hrs by […] electron microscopic analysis relative to control; assay type: functional, organism-based; method in brief: as §1
[19] = system: Leishmania infantum; experiment: Antileishmanial activity against promastigote form of Leishmania infantum MCAN/ES/2001/UCM-10 assessed as disorganized cytoplasm at IC25 concentration after 96 hrs by […] electron microscopic analysis relative to control; assay type: functional, organism-based; method in brief: as §1
[20] = system: Leishmania infantum; experiment: Antileishmanial activity against promastigote form of Leishmania infantum MCAN/ES/2001/UCM-10 assessed as corrugated cytoplasmic membrane at IC25 concentration after 96 hrs by […] electron microscopic analysis; assay type: functional, organism-based; method in brief: as §1
[21] = system: Leishmania infantum; experiment: Antileishmanial activity against promastigote form of Leishmania infantum MCAN/ES/2001/UCM-10 assessed as cytoplasmic membrane disruption at IC25 concentration after 96 hrs by […] electron microscopic analysis relative to control; assay type: functional, organism-based; method in brief: as §1
[22] = system: Leishmania infantum; experiment: Inhibition of promastigote form Leishmania infantum MCAN/ES/2001/UCM-10 Fe-SOD at 5 uM by NBT reduction assay relative to control; method in brief: as §2
[23] = system: Leishmania infantum; experiment: Antileishmanial activity against promastigote form of Leishmania infantum MCAN/ES/2001/UCM-10 assessed as vacuoles in cytoplasm at IC25 concentration after 96 hrs by […] electron microscopic analysis relative to control; assay type: functional, organism-based; method in brief: as §1
[24] = system: Leishmania infantum; experiment: Antileishmanial activity against promastigote form of Leishmania infantum MCAN/ES/2001/UCM-10 assessed as death-like aspect vesicles at IC25 concentration after 96 hrs by […] electron microscopic analysis relative to control; assay type: functional, organism-based; method in brief: as §1
[25] = system: Leishmania braziliensis; experiment: Antileishmanial activity against promastigote form of Leishmania braziliensis MHOM/BR/1975/M2904 assessed as structural alterations at IC25 concentration after 96 hrs by MET microscopic analysis; assay type: functional; details: MHOM/BR/75/M2904; method in brief: as §1

Row | IC50 [6] [µM] | Compound | inhibition (INH) [8] [%] | selectivity ratio [10] | Ratio [13] | Activity [15] | Activity [16] | Activity [17] | Activity [18] | Activity [20] | further results
1 | 1.3 | Cl.c1ccc(CNCCN2CCNCc3cccc(n3)CNCC2)nc1 | 83 | 16.4 | 32 |  |  |  |  |  | Activity [1]: Active; Activity [2]: Active; Activity [3]: Active; Activity [4]: Active; Activity [5]: Active; Activity [7]: Active; Activity [9]: Active; Activity [11]: inactive; Activity [12]: Active
2 | 9 | Cl.c1cncc(CNCCN2CCNCc3cccc(n3)CNCC2)c1 | 86 | 24.9 | 39 | Active | Active | Active | Active | Active | inhibition [14]: 100%; Activity [19]: Active; Activity [21]: Active; inhibition [22]: 100%
3 | 16.6 | Cl.c1cc2nc(c1)CNCCN(CCNCc1cccc3ccccc13)CCNC2 | 71 | 18.8 | 29 | Active | Active | Active | Active | Active | Activity [23]: Active; Activity [24]: Active; Activity [25]: inactive
4 | 15.1 | Br.NCCN1CCNCc2cccc(n2)CNCC1 | 64 | 12.2 | 29 |  |  |  |  |  | 
